Only some compounds are listed: those with a hit (about 3% of all), similar ones and a draw of the others.
DNA FID counter – counter-screen for HCV NS3 helicase inhibitors: DNA intercalator displacement. AID 1845. DNA fluorescent intercalator displacement, fluorescence. inhibition, % at 7.9 µM. 290,000 compounds, 0.17% hits; in the data active = inhibition above about 37%;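 note: higher means more ethidium bromide displaced from hairpin DNA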
TMEM16A act – mouse TMEM16A channel activation, primary screen. Q8BHY3. HEK293 TMEM16A/YFP-H148Q/I152L, iodide quench fluorescence; stronger effect = lower value. B-score at 10 µM. 340,000 compounds, 0.3% hits. AID 623877;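 active = fluorescence-ratio B-score plate-corrected deviation score at least 3 library SD below zero, with starting fluorescence score within 5 deviations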;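 note: channel opened by trigger with iodide after compound preincubation; score built on the fluorescence ratio of max minus min over baseline; more negative score means more quench and so TMEM16A activation or potentiation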
ANO1 block – mouse TMEM16A channel inhibition, primary screen; Q8BHY3; HEK293 TMEM16A/YFP iodide influx fluorescence, ionomycin; normalized B-score (activity score, 25-100; higher = stronger inhibition) at 10 µM; 310,000 compounds, 1.2% hits;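 active = ratio plate-corrected score three or more library SD toward inhibition, starting fluorescence score within five deviations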;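 note: score derived from kinetic fluorescence span divided by baseline fluorescence per well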
Kir21 block – Kir2.1 (mouse) channel inhibition; B-score at 10 µM; P35561; HEK293-Kir2.1, FluxOR thallium flux fluorescence; stronger effect = lower value; 310,000 compounds, 0.85% hits; AID 1672;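 active = fluorescence ratio B-score at or below minus 3 SD of library scores, with starting-brightness B-score within 2 SD, cut at about -4.2 in these data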;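 note: channel flux triggered by added potassium and thallium sulfate stimulus; B-score of peak minus minimum fluorescence over baseline after thallium stimulus; more negative B-score means stronger Kir2.1 block with less thallium influx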
Target sequence (P35561 whole entry, looked up): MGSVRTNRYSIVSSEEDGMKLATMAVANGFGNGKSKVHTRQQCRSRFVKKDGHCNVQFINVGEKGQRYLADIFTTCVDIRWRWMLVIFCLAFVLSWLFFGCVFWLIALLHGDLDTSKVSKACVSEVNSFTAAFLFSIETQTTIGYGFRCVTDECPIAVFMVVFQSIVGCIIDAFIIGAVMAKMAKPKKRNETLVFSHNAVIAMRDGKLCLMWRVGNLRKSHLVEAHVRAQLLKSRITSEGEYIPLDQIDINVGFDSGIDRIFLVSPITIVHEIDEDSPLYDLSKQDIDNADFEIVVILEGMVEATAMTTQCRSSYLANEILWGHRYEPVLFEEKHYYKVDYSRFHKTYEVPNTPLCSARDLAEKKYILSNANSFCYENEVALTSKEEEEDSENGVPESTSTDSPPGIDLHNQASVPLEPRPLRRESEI
SR-BI uptake up – enhances SR-BI lipid uptake from DiI-HDL. AID 504775. activation, % at 12.5 µM. CHO ldlA[mSR-BI] cells, DiI-HDL uptake fluorescence, 3 h; 100 = double the neutral-control signal. 320,000 compounds, 0.096% hits;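 active = mean replicate activation of at least 60% and every replicate at or above 60%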
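material = CHO ldlA[mSR-BI] cells | medium = Ham's F12 with 0.5% BSA, HEPES 25 mM, pH 7.4 | reagent = fluorescent DiI-HDL, 10 µg/mL final | compound dosing = single-point compound dose | incubation = 3 h, 37 °C | measured by = bottom-read fluorescence, 550/595 nm | measure = HDL uptake via cellular fluorescence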
SR-BI HDL uptake – blocks mouse SR-BI lipid uptake from DiI-HDL; AID 488896; 320,000 compounds, 0.96% hits; inhibition, % at 12.5 µM; Q61009; ldlA[mSR-BI] CHO cells, DiI-HDL uptake fluorescence, 3 h;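 active = mean replicate inhibition of at least 70% and a set share of replicates each scoring 70 or more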
TMEM16A reconf – re-confirmation of mouse TMEM16A chloride channel inhibitors | shares compounds with ANO1 block | HEK293 TMEM16A/YFP-H148Q, iodide quench fluorescence; ionomycin added to raise cell calcium | inhibition, % at 10 µM | 2,300 compounds, 39% hits | AID 652189;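 active = mean duplicate percent inhibition, scaled so buffer wells are 0 and the reference blocker 100, over three buffer SD above buffer mean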
TMEM16A Ca cntr – calcium mobilization counter-screen hit for TMEM16A inhibitor series; shares compounds with ANO1 block; TMEM16A/YFP HEK293, Fluo4 calcium mobilization; calcium response (% of ionomycin), % at 10 µM; 2,300 compounds, 2% hits; AID 652231;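 active = duplicate-averaged calcium signal over 20% of the ionomycin maximum, relative to buffer baseline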;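 note: each well's signal is peak minus trough fluorescence divided by its pre-addition baseline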
Parental YFP cnt – acts in parental YFP-HEK293 cells lacking TMEM16A, counter-screen. shares compounds with ANO1 block. iodide YFP quench, ionomycin. YFP ratio F(max-min)/F0 at 10 µM. 2,300 tested, under 10 active. AID 652233;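 active = yellow fluorescent protein signal ratio exceeding the buffer control mean by over 5 SD of those controls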;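 note: ratio is mean of duplicate wells from kinetic YFP trace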
ClC-1 rat inh – blocks the rat ClC-1 voltage-dependent chloride channel; shares compounds with ANO1 block; CHO ClC-1-YFP, iodide influx fluorescence quench; iodide control reads 0, buffer control 100; ratio percent, % at 10 µM; 2,300 tested, under 10 active; AID 652236;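 active = duplicate-mean ratio percent above the mean of iodide-only control wells, which defines zero, plus 5 of their SD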;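 note: higher percent means stronger block of ClC-1 iodide influx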
A number is an active result; 0 = inactive; - = no result shown.

SMILES	DNA FID counter	TMEM16A act	ANO1 block	Kir21 block	SR-BI uptake up	SR-BI HDL uptake	TMEM16A reconf	TMEM16A Ca cntr	Parental YFP cnt	ClC-1 rat inh
CCN(C[C@H]1N[C@@](Cc2ccccc2)(C(=O)OC)[C@H]2C(=O)N(Cc3ccccc3)C(=O)[C@@H]12)C(=O)C1CCCCC1	-	-	-	-	0	0	-	-	-	-
CCSc1nnc(NC(=O)NC(CC)(C(F)(F)F)C(F)(F)F)s1	0	0	100	0	0	0	16%	0	0	0
c1ccc2c(-c3c[nH]c4ccccc34)c3ccccc3nc2c1	0	0	25	0	0	0	0	0	0	0
O=C1CC(c2ccccc2)c2ccc(O)cc2O1 (stereo unspecified)	0	0	25	0	0	0	0	0	0	0
COCCN(C(=O)CNC(=O)c1ccco1)C(C(=O)NC1CCCC1)c1cccc(OC)c1 (stereo unspecified)	0	0	0	0	-	-	-	-	-	-
C/C(=N/NC(=O)CNC(=O)/C=C/c1ccco1)c1ccc(Cl)cc1	0	0	0	0	0	0	-	-	-	-
Cc1sc2ncnc(N3CCN(S(=O)(=O)c4ccc(F)cc4)CC3)c2c1C	0	0	100	0	0	0	0	0	0	0
Cc1ccc(NC(=O)C2=CCN(S(=O)(=O)c3ccc(F)cc3)CC2)c(C)c1	0	0	100	0	0	0	0	0	0	0
CCOC(=O)c1cc(C)n(Cc2cccc(OC)c2OC)c1C	0	0	25	0	0	0	29%	0	0	0
CCOC(=O)C1CCN(CCCSc2ccccc2)CC1	0	0	0	0	0	0	-	-	-	-
Nc1nc(SCC(=O)N2CCc3ccccc3C2)[nH]c(=O)c1-c1ccccc1	0	0	0	0	0	0	0	0	0	0
O=C(CSc1nnc(-c2cccnc2)n1Cc1ccco1)c1ccc2ccccc2c1	0	0	0	0	0	0	-	-	-	-
CC(=O)Nc1ccc(OCC(O)Cn2nc(C)c(C)c2C)cc1 (stereo unspecified)	0	0	0	0	0	0	-	-	-	-
CCN(CC1COc2ccccc2O1)C(=S)NC1CC2CCC1C2 (stereo unspecified)	0	0	100	0	0	0	0	0	0	0
COc1ccc2c(/C=N/NS(=O)(=O)c3ccc(C)cc3)c[nH]c2c1	0	0	0	0	0	0	-	-	-	-
O=c1[nH]c2ccccc2n1CCCSCCCn1c(=O)[nH]c2ccccc21	0	0	100	0	0	0	38.5%	0	0	0
O=C(Cn1cnc2c(oc3ccccc32)c1=O)N1CCCc2ccccc21	0	0	0	0	0	0	-	-	-	-
COc1cccc(CNc2nc3ccccc3n2CCN2CCCCC2)c1OC	0	0	25	-	0	0	0	0	0	0
C/C(=N/Nc1nc(C)c(C)s1)c1cccc([N+](=O)[O-])c1	0	0	0	0	0	0	-	-	-	-
Cc1ccc2cc(C#N)c(N3CCCC3)nc2c1C	0	-	0	0	0	0	-	-	-	-
COc1ccccc1NS(=O)(=O)c1ccc(O)c(C(=O)OCC(=O)c2ccc(Cl)cc2Cl)c1	0	0	0	0	0	0	-	-	-	-
CCCc1cc(C(=O)NCc2ccccc2)no1	0	0	100	0	0	0	0	0	0	0
COc1cc(C)ccc1OCC(=O)OCC(=O)c1[nH]c(C)c(C(C)=O)c1C	-	0	-	-	0	0	-	-	-	-
